ChEMBL document CHEMBL1938274, “Discovery of potent and specific CXCR3 antagonists” (Bioorg Med Chem Lett, 2012)
Values belong to the compound of their own block, whether it stands above or below them.

Tests used:
[1] = Volume of distribution at steady state in mouse at 1 mg/kg, iv; assay type: ADME, organism-based; parameters: dose 1 mg/kg, route intravenous; details: in vivo, read-out: Vdss
How it was run: (§1)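 Single intravenous dose in 10% N,N-dimethylacetamide, 10% ethanol, 30% propylene glycol, 50% water: 1 mg/kg mouse; 0.5 mg/kg rat, beagle dog, cynomolgus monkey. Plasma clearance also given as percent of hepatic blood flow.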

[2] = Volume of distribution at steady state in cynomolgus monkey at 0.5 mg/kg, iv; assay type: ADME, organism-based, Macaca fascicularis; parameters: dose 0.5 mg/kg, route intravenous; details: in vivo, read-out: Vdss; how it was run: as §1
[3] = Mean residence time in Beagle dog at 0.5 mg/kg, iv; assay type: ADME, organism-based, Canis lupus familiaris; parameters: dose 0.5 mg/kg, route intravenous; details: in vivo; how it was run: as §1
[4] = Mean residence time in rat at 0.5 mg/kg, iv; assay type: ADME, organism-based; parameters: dose 0.5 mg/kg, route intravenous; details: in vivo; how it was run: as §1
[5] = Apparent oral bioavailability in Beagle dog at 2 mg/kg; assay type: ADME, organism-based, Canis lupus familiaris; details: in vivo, read-out: Fapp
[6] = Volume of distribution at steady state in Beagle dog at 0.5 mg/kg, iv; assay type: ADME, organism-based, Canis lupus familiaris; parameters: dose 0.5 mg/kg, route intravenous; details: in vivo, read-out: Vdss; how it was run: as §1
[7] = Apparent oral bioavailability in cynomolgus monkey at 2 mg/kg; assay type: ADME, organism-based, Macaca fascicularis; details: in vivo, read-out: Fapp
[8] = Mean residence time in cynomolgus monkey at 0.5 mg/kg, iv; assay type: ADME, organism-based, Macaca fascicularis; parameters: dose 0.5 mg/kg, route intravenous; details: in vivo; how it was run: as §1
[9] = Clearance in rat at 0.5 mg/kg, iv; assay type: ADME, organism-based; parameters: dose 0.5 mg/kg, route intravenous; details: in vivo; how it was run: as §1
[10] = Mean residence time in mouse at 1 mg/kg, iv; assay type: ADME, organism-based; parameters: dose 1 mg/kg, route intravenous; details: in vivo; how it was run: as §1
[11] = biological target: T1, C-X-C chemokine receptor type 3 (Homo sapiens, UniProt P49682); test: Displacement of [125I]-IP-10 from CXCR3 in presence of 100% human serum
T1 sequence (P49682 whole entry): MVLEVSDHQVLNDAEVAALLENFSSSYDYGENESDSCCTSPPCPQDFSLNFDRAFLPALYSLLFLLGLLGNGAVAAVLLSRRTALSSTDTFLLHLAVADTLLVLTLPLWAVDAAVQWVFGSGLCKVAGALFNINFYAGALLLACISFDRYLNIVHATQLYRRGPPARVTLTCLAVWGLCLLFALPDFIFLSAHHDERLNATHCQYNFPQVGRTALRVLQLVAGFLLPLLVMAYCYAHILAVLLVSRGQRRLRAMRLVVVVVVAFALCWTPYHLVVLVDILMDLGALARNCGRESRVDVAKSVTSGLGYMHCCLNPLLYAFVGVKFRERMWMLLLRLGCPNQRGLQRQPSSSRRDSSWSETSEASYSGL

[12] = Clearance in cynomolgus monkey at 0.5 mg/kg, iv; assay type: ADME, organism-based, Macaca fascicularis; parameters: dose 0.5 mg/kg, route intravenous; details: in vivo; how it was run: as §1
[13] = Clearance in mouse at 1 mg/kg, iv; assay type: ADME, organism-based; parameters: dose 1 mg/kg, route intravenous; details: in vivo; how it was run: as §1
[14] = Apparent oral bioavailability in rat at 2 mg/kg; assay type: ADME, organism-based; details: in vivo, read-out: Fapp
PBL [15] = test: Toxicity in human PBL assessed as chromosomal aberrations at 7.81 to 1000 ug/mL; assay type: cell-based
How it was run: (§2)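 Cultured human peripheral blood lymphocytes exposed at 7.81–1000 μg/mL, with and without S9 metabolic activation; chromosomal aberrations scored.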

[16] = biological target: T1, C-X-C chemokine receptor type 3; test: Displacement of [125I]-IP-10 from CXCR3
PBL [17] = test: Toxicity in human PBL assessed as chromosomal aberrations at 7.81 to 1000 ug/mL in the presence of S9; assay type: cell-based; how it was run: as §2
[18] = Volume of distribution at steady state in rat at 0.5 mg/kg, iv; assay type: ADME, organism-based; parameters: dose 0.5 mg/kg, route intravenous; details: in vivo, read-out: Vdss; how it was run: as §1
[19] = Clearance in Beagle dog at 0.5 mg/kg, iv; assay type: ADME, organism-based, Canis lupus familiaris; parameters: dose 0.5 mg/kg, route intravenous; details: in vivo; how it was run: as §1
[20] = Apparent oral bioavailability in mouse at 5 mg/kg; assay type: ADME, organism-based; details: in vivo, read-out: Fapp
Cytochrome P450 3A4 [21] = biological target: T2, Cytochrome P450 3A4 (Homo sapiens, UniProt P08684); test: Time dependent inhibition of CYP3A4; assay type: ADME
T2 sequence (P08684 whole entry): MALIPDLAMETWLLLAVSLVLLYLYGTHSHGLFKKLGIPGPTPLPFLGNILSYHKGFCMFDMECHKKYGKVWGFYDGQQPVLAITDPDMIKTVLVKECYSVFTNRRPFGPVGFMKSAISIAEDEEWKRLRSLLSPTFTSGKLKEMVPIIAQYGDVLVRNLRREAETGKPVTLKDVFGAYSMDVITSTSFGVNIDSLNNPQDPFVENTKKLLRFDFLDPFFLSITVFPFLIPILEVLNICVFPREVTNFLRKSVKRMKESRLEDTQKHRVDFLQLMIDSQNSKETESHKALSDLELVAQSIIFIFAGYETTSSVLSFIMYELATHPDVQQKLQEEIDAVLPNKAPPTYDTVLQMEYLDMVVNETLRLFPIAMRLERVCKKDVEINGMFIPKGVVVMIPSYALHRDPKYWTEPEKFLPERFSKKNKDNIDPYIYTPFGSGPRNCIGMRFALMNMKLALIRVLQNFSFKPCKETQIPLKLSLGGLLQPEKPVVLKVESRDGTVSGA

Cytochrome P450 3A4 [22] = biological target: T2, Cytochrome P450 3A4; test: Inhibition of CYP3A4; assay type: ADME
Cytochrome P450 2D6 = Cytochrome P450 2D6 (Homo sapiens, UniProt P10635); test: Inhibition of CYP2D6; assay type: ADME
Chain of Cytochrome P450 2D6 (P10635 whole entry): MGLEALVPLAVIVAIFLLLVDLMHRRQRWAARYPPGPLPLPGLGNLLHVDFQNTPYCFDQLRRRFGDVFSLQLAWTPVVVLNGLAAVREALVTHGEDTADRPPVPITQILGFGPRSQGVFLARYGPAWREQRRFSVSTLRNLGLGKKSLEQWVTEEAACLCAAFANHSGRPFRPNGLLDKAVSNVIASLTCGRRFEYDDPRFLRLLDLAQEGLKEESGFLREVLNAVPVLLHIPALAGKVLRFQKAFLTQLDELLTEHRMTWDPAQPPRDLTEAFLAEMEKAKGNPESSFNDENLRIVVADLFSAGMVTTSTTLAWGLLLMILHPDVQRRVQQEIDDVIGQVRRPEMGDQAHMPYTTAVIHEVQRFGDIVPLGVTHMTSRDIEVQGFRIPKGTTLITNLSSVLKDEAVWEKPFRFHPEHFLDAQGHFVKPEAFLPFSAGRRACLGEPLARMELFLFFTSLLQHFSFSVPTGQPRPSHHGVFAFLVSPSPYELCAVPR

Structure (SMILES): C[C@H](c1nc2ncccc2c(=O)n1-c1ccc(F)cc1)N(CC1CCS(=O)(=O)CC1)C(=O)Cc1ccc(F)c(C(F)(F)F)c1
Vd [1]: 0.73 L/kg | Vd [2]: 2.2 L/kg | MRT [3]: 1.5 h | MRT [4]: 2.4 h | bioavailability [5]: > 100% | Vd [6]: 1.3 L/kg | bioavailability [7]: 51% | MRT [8]: 6.4 h | clearance [9]: 35 mL/min/kg | MRT [10]: 2.1 h | IC50 [11]: 0.017 µM | clearance [12]: 5.67 mL/min/kg | clearance [13]: 5.67 mL/min/kg | bioavailability [14]: > 100% | Activity (PBL [15]): Non-toxic | IC50 [16]: 0.007 µM | Activity (PBL [17]): Non-toxic | Vd [18]: 5 L/kg | clearance [19]: 14.8 mL/min/kg | bioavailability [20]: 59%

Structure (SMILES): C[C@H](c1nc2ncccc2c(=O)n1-c1ccc(Cl)cc1)N(CC1CCS(=O)(=O)CC1)C(=O)Cc1ccc(C(F)(F)F)c(F)c1
IC50 (Cytochrome P450 3A4 [22]): > 10 µM | IC50 [11]: 0.013 µM | Activity (PBL [15]): Non-toxic | Activity (PBL [17]): Non-toxic | IC50 (Cytochrome P450 2D6): > 10 µM

Structure (SMILES): C[C@H](c1nc2ccccn2c(=O)c1-c1ccc(C#N)cc1)N(CC1CCS(=O)(=O)CC1)C(=O)Cc1ccc(OC(F)(F)F)cc1
IC50 [11]: 0.022 µM | Activity (PBL [15]): Toxic | IC50 [16]: 0.006 µM | Activity (PBL [17]): Toxic

Second part, led by results:

TDI (Cytochrome P450 3A4 [21]): Not Active
Structure (SMILES): CCOc1ccc(-c2c([C@@H](C)N(CCS(=O)(=O)CC)C(=O)Cc3ccc(F)c(C(F)(F)F)c3)nc3ccccn3c2=O)cc1

IC50 [11]: 0.029 µM | IC50 [16]: 0.013 µM
Structure (SMILES): C[C@H](c1nc2ncccc2c(=O)n1-c1ccc(C#N)cc1)N(CCS(C)(=O)=O)C(=O)Cc1ccc(F)c(C(F)(F)F)c1
Activity (PBL [15]): Toxic | Activity (PBL [17]): Toxic

TDI (Cytochrome P450 3A4 [21]): Not Active
Structure (SMILES): CCOc1ccc(-n2c([C@@H](C)N(CCS(=O)(=O)CC)C(=O)Cc3ccc(F)c(C(F)(F)F)c3)nc3ncccc3c2=O)cc1
